Assay results of several laboratories.
Protocols differ between the studies behind these lines.
Cell line: A549
Effect on: cell growth or viability

| SMILES | technique | time | IC50 |
| --- | --- | --- | --- |
| O=C(N/N=C/c1cccn1CCCN1CCCC1)Nc1cc2c(Nc3ccc(F)c(Cl)c3)ncnc2cc1O[C@H]1CCOC1 | MTT | 72 h | 4.36 µM |
| COc1ccccc1/C=C/CNCC(O)COc1ccncc1 (stereo not shown) | CCK-8 | 72 h | > 100 µM |
| COc1ccc(NC(=O)Nc2ccc(OCc3ncc(C)c(OC)c3C)cc2)cc1 | MTT | 72 h | 12.9 µM |
| COc1cccc2c1C(=O)c1c(O)c3c(c(O)c1C2=O)C[C@@](O)(C(=O)CO)C[C@@H]3O[C@H]1C[C@H](N)[C@H](O)[C@H](C)O1 | MTT | 24 h | > 100 µM |
| O=C1Nc2ccc(Br)cc2/C1=N/NC(=O)c1cc2ccccc2[nH]1 |  |  | 16 µM |
| Cc1ccc(C)n1-c1ccc(-c2nnc(-c3ccc(Br)cc3)[nH]2)cc1 | MTT | 72 h | 225 µM |
| CCC(=O)Nc1cc(Nc2nc(N3CCc4sccc4C3)c3cccnc3n2)c(OC)cc1N1CCSCC1 | MTT |  | 7.91 µM |
| Oc1ncnc2cc(Nc3nc(-c4ccc(F)cc4)cs3)ccc12 | MTT |  | 19 µM |
| COc1cc2ncnc(Nc3ccc(F)c(Cl)c3)c2cc1NC(=O)N/N=C/c1cccn1CCCN1CCN(C)CC1 | MTT | 72 h | 3.23 µM |
| COc1ccccc1/C=C/CNCC(O)COc1ccccc1 (stereo not shown) | CCK-8 | 72 h | 17.4 µM |
| Oc1ncnc2cc(Nc3nc(-c4ccc(C(F)(F)F)cc4)cs3)ccc12 | MTT |  | 14.8 µM |
| COc1c(C)cnc(COc2ccc(NC(=O)Nc3ccc(F)cc3)cc2)c1C | MTT | 72 h | 13.2 µM |
| O=C(NNC(=O)c1ccc(Nc2nccc(-c3ccccn3)n2)cc1)NC1CCCC1 | MTT |  | > 40 µM |
| NNC(=O)c1ccncc1 | MTT | 72 h | > 450 µM |
| COc1ccc(NC(=O)NNC(=O)c2cccc(Nc3nccc(-c4cccnc4)n3)c2)c(OC)c1 | MTT | 24 h | > 40 µM |
| O=C1Nc2ccc(F)cc2/C1=N/NC(=O)c1cc2ccccc2[nH]1 |  |  | > 30 µM |
| C=CC(=O)Nc1cc(Nc2nc(N3CCOCC3)c3sccc3n2)c(OC)cc1N(C)CCN(C)C | MTT |  | > 50 µM |
| Cc1c(OCC(F)(F)F)ccnc1COc1ccc(NC(=O)Nc2cc(F)cc(F)c2)cc1 | MTT | 72 h | 7.67 µM |
| O=C(NC(=S)NCCCNC(=S)NC(=O)c1ccc2ccccc2c1)c1ccc2ccccc2c1 |  | 48 h | 2.41 µM |
| COc1ccccc1/C=C/CNCC(O)COc1cccc2c1[nH]c1ccccc12 (stereo not shown) | CCK-8 | 72 h | 11.2 µM |

| SMILES | technique | time | IC50 |
| --- | --- | --- | --- |
| O=C(N/N=C/c1cccn1CCCN1CCOCC1)Nc1cc2c(Nc3ccc(F)c(Cl)c3)ncnc2cc1O[C@H]1CCOC1 | MTT | 72 h | 5.62 µM |
| C=CC(=O)Nc1cc(Nc2nc(N3CCc4sccc4C3)c3cccnc3n2)c(OC)cc1N1CCN(CC)CC1 | MTT |  | 1.42 µM |
| CCN(CC)C/C=N/NC(=O)Nc1cc2c(Nc3ccc(F)c(Cl)c3)ncnc2cc1O[C@H]1CCOC1 | MTT | 72 h | 4.32 µM |
| C=CC(=O)Nc1cc(Nc2nc(N3CCc4sccc4C3)c3cccnc3n2)c(OC)cc1N1CCOCC1 | MTT |  | > 50 µM |
| COc1cc([C@@H]2c3cc4c(cc3[C@@H](O[C@@H]3O[C@@H]5CO[C@@H](C)O[C@H]5[C@H](O)[C@H]3O)[C@H]3COC(=O)[C@H]23)OCO4)cc(OC)c1O | MTT | 72 h | 2 µM |
| CCOc1cc(OCC)cc(C(=O)O[C@@H]2CN3Cc4c(cc5c(c4OC)OCO5)[C@@]24C=C[C@H](OC)C[C@@H]34)c1 | WST-1 |  | > 10 µM |
| CC1=C(O)C(=O)C=C2C1=CC=C1[C@@]2(C)CC[C@@]2(C)[C@@H]3C[C@](C)(C(=O)OCCCCCCO)CC[C@]3(C)CC[C@]12C | MTT | 48 h | > 100 µM |
| Cc1ccc(NC(=O)CSc2nnc(Cn3cnc4c3c(=O)n(C)c(=O)n4C)n2-c2ccccc2)cc1C | MTT |  | 198 µM |
| CCC(=O)Nc1cc(Nc2nc(N3CCc4sccc4C3)c3cccnc3n2)c(OC)cc1N1CCN(CCO)CC1 | MTT |  | > 50 µM |
| O=C(O)c1ccc(-n2nc(-c3ccccc3O)nc2-c2ccccc2O)cc1 | MTT | 72 h | 12.1 µM |
| Brc1ccc(Nc2nc(NCCc3ccccc3)nc(NCCc3ccccc3)n2)cc1 | SRB | 72 h | 19.7 µM |
| COc1c(C)c(OC)c2c(c1C)OC(c1ccccc1)CC2=O (stereo not shown) | SRB | 72 h | > 50 µM |
| COc1c(C)cnc(COc2ccc(NC(=O)Nc3cccc(C(F)(F)F)c3)cc2)c1C | MTT | 72 h | 20.2 µM |
| O=C(NC(=S)NCc1ccccc1)c1ccc2ccccc2c1 |  | 48 h | 5.53 µM |
| COc1cc2ncnc(Nc3ccc(F)c(Cl)c3)c2cc1NC(=O)N/N=C/CN1CCCCC1 | MTT | 72 h | 5.63 µM |
| COc1cccc2c1C(=O)c1c(O)c3c(c(O)c1C2=O)C[C@@](O)(C(=O)CO)C[C@@H]3O[C@H]1C[C@H](N)[C@H](O)[C@H](C)O1 | MTT | 48 h | 2.42 µM |
| O=C(/N=C1\SCC(=O)N1C1CCCCC1)c1ccc2ccccc2c1 |  | 48 h | 18.8 µM |
| O=C(CN1C(=O)/C(=C/c2ccc(Cl)cc2)SC1=S)Nc1ccccc1 | MTT |  | 14.3 µM |
| COc1ccccc1CNCC(O)COc1cccc2[nH]c3ccccc3c12 (stereo not shown) | CCK-8 | 72 h | 13.9 µM |
| COc1cc2ncnc(Nc3ccc(F)c(Cl)c3)c2cc1NC(=O)N/N=C/c1cccn1CCN1CCOCC1 | MTT | 72 h | 0.58 µM |
